Test results from ChEMBL document CHEMBL4376814, “Novel cyclin-dependent kinase 9 (CDK9) inhibitor with suppression of cancer stemness activity against non-small-cell lung cancer” (Eur J Med Chem, 2019).
Calls of active or inactive are those of the source. No cut-off for these calls is given here.

Assays:
[1] = biological target: Insulin-like growth factor 1 receptor (Homo sapiens) (UniProt P08069); assay: Inhibition of recombinant human IGF1R (959 to end residues) at 1 uM using KKKSPGEYVNIEFG as substrate measured after 40 mins in presence of [gamma33P]ATP by scintillation counting method relative to control
[2] = biological target: Myosin light chain kinase, smooth muscle (Homo sapiens) (UniProt Q15746); assay: Inhibition of recombinant human MLCK (1425 to 1771 residues) at 1 uM using calmodulin as substrate measured after 40 mins in presence of [gamma33P]ATP by scintillation counting method relative to control
[3] = biological target: Casein kinase II subunit alpha' (Homo sapiens) (UniProt P19784); assay: Inhibition of full length recombinant human CK2alpha2 at 1 uM using RRRDDDSDDD as substrate measured after 40 mins in presence of [gamma33P]ATP by scintillation counting method relative to control
A549 [4] = assay: Induction of apoptosis in human A549 cells assessed as necrotic cells at 0.5 uM after 48 hrs by AnnexinV-FITC/PI staining-based flow cytometric analysis (reference value: 0.664%); format: functional
[5] = biological target: Serine/threonine-protein kinase Nek11 (Homo sapiens) (UniProt Q8NG66); assay: Inhibition of recombinant full-length human NEK11 at 1 uM using myelin basic protein as substrate measured after 40 mins in presence of [gamma33P]ATP by scintillation counting method relative to control
[6] = biological target: Epidermal growth factor receptor (Homo sapiens) (UniProt P00533); assay: Inhibition of recombinant human EGFR (696 to end residues) at 1 uM using poly (Glu,Tyr) 4:1 as substrate incubated for 40 mins in presence of [gamma-33P]ATP at Km concentration by radiometric assay relative to control
Chain of Epidermal growth factor receptor (Homo sapiens) (P00533 whole entry): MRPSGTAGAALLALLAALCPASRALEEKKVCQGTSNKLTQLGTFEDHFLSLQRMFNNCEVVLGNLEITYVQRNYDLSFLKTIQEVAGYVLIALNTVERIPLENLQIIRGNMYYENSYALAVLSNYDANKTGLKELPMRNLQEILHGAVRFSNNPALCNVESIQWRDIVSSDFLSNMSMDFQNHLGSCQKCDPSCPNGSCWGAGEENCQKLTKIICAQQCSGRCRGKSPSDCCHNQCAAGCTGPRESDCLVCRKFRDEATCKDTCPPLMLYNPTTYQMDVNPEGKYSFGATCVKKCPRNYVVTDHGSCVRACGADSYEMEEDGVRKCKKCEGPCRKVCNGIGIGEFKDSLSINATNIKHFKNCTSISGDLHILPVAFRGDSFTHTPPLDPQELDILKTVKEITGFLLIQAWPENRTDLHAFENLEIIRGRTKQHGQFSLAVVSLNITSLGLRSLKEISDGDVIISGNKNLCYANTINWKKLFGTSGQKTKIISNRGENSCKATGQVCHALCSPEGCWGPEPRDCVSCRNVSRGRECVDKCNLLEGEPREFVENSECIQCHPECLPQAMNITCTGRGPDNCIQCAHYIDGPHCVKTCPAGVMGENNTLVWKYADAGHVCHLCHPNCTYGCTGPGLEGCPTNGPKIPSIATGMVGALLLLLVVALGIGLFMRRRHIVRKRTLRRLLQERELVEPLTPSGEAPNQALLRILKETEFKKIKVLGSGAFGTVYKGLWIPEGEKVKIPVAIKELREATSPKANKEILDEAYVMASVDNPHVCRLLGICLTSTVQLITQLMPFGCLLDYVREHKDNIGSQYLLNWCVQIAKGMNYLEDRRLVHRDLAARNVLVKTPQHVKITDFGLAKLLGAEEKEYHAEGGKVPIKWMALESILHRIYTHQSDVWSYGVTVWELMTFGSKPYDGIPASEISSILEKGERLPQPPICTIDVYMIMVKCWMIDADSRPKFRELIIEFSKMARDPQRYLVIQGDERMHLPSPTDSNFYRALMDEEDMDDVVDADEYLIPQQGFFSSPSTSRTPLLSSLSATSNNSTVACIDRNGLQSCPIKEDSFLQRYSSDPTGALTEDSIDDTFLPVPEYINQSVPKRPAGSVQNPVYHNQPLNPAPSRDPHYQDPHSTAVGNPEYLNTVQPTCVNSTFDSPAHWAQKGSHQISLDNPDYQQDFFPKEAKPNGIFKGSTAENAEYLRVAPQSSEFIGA

[7] = biological target: PI3-kinase p110-alpha/p85-alpha (Homo sapiens) (UniProt P27986+P42336); assay: Inhibition of recombinant full-length human PI3K p110alpha/p85alpha at 1 uM using phosphatidylinositol-4, 5-bisphosphate as substrate measured after 40 mins by fluorescence assay relative to control; format: protein-complex assay
[8] = biological target: Serine/threonine-protein kinase MRCK alpha (Homo sapiens) (UniProt Q5VT25); assay: Inhibition of recombinant human MRCKalpha (1 to 473 residues) at 1 uM using KKRNRTLTV as substrate measured after 40 mins in presence of [gamma33P]ATP by scintillation counting method relative to control
[9] = biological target: Activated CDC42 kinase 1 (Homo sapiens) (UniProt Q07912); assay: Inhibition of recombinant human ACK1 (1 to 389 residues) at 1 uM using EFPIYDFLPAKKK as substrate measured after 40 mins in presence of [gamma33P]ATP by scintillation counting method relative to control
Chain of Activated CDC42 kinase 1 (Homo sapiens) (Q07912 whole entry, looked up, the tested form may be a part): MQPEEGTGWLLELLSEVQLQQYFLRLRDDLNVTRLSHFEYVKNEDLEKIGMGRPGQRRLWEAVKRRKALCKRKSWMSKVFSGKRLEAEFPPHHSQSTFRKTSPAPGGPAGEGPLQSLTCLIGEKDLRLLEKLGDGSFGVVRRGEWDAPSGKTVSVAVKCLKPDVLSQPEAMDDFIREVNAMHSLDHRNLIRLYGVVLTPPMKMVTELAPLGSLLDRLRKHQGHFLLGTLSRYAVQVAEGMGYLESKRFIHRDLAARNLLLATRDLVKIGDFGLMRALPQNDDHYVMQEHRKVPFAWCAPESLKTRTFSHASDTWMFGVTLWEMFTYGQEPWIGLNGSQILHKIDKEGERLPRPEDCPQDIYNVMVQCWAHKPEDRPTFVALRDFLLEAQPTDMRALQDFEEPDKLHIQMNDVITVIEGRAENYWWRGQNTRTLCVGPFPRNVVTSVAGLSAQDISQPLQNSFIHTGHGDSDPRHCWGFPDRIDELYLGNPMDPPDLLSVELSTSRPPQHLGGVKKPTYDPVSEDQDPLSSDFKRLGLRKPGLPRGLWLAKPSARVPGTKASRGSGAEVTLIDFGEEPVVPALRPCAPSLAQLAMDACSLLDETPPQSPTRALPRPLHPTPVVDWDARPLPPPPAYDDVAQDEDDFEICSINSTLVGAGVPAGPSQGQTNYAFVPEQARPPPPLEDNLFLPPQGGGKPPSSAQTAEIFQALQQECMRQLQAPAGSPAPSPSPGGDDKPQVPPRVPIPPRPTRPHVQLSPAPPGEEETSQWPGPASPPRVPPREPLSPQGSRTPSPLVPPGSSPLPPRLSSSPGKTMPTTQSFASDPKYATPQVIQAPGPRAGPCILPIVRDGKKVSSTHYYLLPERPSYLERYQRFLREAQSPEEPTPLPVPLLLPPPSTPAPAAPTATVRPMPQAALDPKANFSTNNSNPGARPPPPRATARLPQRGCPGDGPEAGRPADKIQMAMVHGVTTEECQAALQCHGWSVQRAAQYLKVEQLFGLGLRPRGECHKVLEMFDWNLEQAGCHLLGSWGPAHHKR

[10] = biological target: Cyclin-dependent kinase 9 (Homo sapiens) (UniProt P50750); details: 0.25 to 1 uM
Chain of Cyclin-dependent kinase 9 (Homo sapiens) (P50750 whole entry, the tested form may be a part): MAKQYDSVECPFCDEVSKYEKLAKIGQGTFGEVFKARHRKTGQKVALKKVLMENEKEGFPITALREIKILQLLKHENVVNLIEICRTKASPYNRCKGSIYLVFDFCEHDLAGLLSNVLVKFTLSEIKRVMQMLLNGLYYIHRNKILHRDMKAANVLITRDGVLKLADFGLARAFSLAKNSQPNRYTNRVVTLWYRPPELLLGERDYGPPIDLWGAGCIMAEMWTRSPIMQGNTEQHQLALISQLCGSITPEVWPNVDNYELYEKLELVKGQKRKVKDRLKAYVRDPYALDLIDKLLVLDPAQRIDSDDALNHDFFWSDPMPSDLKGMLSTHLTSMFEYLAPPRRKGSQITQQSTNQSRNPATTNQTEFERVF

[11] = biological target: Mitogen-activated protein kinase kinase kinase kinase 4 (Homo sapiens) (UniProt O95819); assay: Inhibition of recombinant human MAP4K4 (1 to 328 residues) at 1 uM using RLGRDKYKTLRQIRQ as substrate measured after 40 mins in presence of [gamma33P]ATP by scintillation counting method relative to control
Chain of Mitogen-activated protein kinase kinase kinase kinase 4 (Homo sapiens) (O95819 2-1239 limits assumed): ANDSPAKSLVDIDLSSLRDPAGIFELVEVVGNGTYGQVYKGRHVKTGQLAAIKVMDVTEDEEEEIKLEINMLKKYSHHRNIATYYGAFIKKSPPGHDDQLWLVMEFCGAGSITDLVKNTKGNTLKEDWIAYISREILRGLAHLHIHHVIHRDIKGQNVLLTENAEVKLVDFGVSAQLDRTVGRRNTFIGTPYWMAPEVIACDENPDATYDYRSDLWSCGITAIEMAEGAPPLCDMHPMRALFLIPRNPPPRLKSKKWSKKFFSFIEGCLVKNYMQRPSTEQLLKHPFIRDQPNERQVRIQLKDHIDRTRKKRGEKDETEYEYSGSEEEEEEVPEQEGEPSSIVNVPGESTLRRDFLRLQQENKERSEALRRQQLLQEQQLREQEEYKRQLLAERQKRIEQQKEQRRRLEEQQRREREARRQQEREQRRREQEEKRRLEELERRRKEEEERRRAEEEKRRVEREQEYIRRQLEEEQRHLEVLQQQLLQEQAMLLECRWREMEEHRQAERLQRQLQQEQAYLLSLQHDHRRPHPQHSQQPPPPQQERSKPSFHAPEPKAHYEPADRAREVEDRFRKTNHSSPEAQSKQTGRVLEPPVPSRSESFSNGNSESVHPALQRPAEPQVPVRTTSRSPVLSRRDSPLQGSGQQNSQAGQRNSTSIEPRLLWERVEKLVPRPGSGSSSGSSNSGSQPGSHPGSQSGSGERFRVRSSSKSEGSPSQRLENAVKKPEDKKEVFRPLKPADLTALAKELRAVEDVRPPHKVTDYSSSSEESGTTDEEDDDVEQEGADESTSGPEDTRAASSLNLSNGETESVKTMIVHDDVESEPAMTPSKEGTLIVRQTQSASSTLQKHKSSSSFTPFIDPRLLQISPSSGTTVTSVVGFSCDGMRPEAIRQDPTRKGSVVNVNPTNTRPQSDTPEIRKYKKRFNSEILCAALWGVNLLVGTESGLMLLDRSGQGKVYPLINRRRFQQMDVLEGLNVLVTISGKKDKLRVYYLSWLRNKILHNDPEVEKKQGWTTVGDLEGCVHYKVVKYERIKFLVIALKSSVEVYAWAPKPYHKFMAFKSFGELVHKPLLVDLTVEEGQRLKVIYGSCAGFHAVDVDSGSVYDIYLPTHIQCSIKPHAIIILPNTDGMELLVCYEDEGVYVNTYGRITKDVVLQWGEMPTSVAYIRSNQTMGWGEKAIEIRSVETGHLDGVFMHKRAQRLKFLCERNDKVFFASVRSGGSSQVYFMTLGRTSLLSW

[12] = biological target: SRSF protein kinase 1 (Homo sapiens) (UniProt Q96SB4); assay: Inhibition of human SRPK1 (2 to end residues) at 1 uM using RSRSRSRSRSRSRSR as substrate measured after 40 mins in presence of [gamma33P]ATP by scintillation counting method relative to control
In short: (§1)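 Single-point inhibition at 1 µM was measured in the Eurofins KinaseProfiler panel. Values are the mean of two independent experiments.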

NCI-H1299 = assay: Antitumour activity against human H1299 cells xenografted in Balb/c mouse assessed as inhibition of tumour growth at 20 mg/kg, po administered for 21 days by digital caliper method relative to control; format: functional; details: 504 h, read-out: TGI
In short: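 Female nude mice, 6-8 weeks old, injected subcutaneously with 1×10^6 H1299 cells (100 µL of a 1×10^7/mL suspension in serum-free medium). At 100-120 mm3, randomized into groups of 5. Dosed orally each day for 21 days with drug dissolved in DMSO, or with vehicle. Caliper measurements and body weight taken every other day. Volume = short²×long×0.5. Growth inhibition based on change in volume relative to vehicle. Tumours weighed at the end.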

MDA-MB-231 = assay: Antiproliferative activity against human MDA-MB-231 cells assessed as inhibition of cell viability after 72 hrs by CCK-8 assay; format: functional, cell-based; details: MDA-MB-231, 72 h
In short: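 Cells kept at 37 °C, 5% CO2 in DMEM or RPMI-1640 with 10% FBS and 1% penicillin/streptomycin, then seeded at 3000 cells/well (adherent) or 10,000 cells/well (suspension). Exposed to a range of concentrations for 72 h. CCK-8 added for 1-4 h before reading A450. […] Three independent experiments.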

A549 [13] = assay: Downregulation of KLF4 in human A549 cells at 0.25 to 1 uM by Western blot analysis; format: functional, cell-based
Homo sapiens = species: Homo sapiens; assay: Inhibition of human Ros V2262A mutant (1883 to end residues) at 1 uM using KKKSPGEYVNIEFG as substrate measured after 40 mins in presence of [gamma33P]ATP by scintillation counting method relative to control
In short: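 Percent inhibition of kinase activity at a single compound concentration, measured by the outsourced Eurofins KinaseProfiler panel. Values are the mean of two independent experiments.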

[14] = biological target: Dual specificity mitogen-activated protein kinase kinase 1 (Homo sapiens) (UniProt Q02750); assay: Inhibition of recombinant full-length human MEK1 at 1 uM using unactive MAPK2 as substrate measured after 40 mins in presence of [gamma33P]ATP by scintillation counting method relative to control
[15] = biological target: Activin receptor type-1 (Homo sapiens) (UniProt Q04771); assay: Inhibition of recombinant human ALK2 (147 to end residues) at 1 uM using casein as substrate measured after 40 mins in presence of [gamma33P]ATP by scintillation counting method relative to control; in short: as §1
[16] = biological target: Tyrosine-protein kinase JAK1 (Homo sapiens) (UniProt P23458); assay: Inhibition of recombinant human JAK1 (866 to end residues) at 1 uM using GEEPLYWSFPAKKK as substrate measured after 40 mins in presence of [gamma33P]ATP by scintillation counting method relative to control
Chain of Tyrosine-protein kinase JAK1 (Homo sapiens) (P23458 whole entry): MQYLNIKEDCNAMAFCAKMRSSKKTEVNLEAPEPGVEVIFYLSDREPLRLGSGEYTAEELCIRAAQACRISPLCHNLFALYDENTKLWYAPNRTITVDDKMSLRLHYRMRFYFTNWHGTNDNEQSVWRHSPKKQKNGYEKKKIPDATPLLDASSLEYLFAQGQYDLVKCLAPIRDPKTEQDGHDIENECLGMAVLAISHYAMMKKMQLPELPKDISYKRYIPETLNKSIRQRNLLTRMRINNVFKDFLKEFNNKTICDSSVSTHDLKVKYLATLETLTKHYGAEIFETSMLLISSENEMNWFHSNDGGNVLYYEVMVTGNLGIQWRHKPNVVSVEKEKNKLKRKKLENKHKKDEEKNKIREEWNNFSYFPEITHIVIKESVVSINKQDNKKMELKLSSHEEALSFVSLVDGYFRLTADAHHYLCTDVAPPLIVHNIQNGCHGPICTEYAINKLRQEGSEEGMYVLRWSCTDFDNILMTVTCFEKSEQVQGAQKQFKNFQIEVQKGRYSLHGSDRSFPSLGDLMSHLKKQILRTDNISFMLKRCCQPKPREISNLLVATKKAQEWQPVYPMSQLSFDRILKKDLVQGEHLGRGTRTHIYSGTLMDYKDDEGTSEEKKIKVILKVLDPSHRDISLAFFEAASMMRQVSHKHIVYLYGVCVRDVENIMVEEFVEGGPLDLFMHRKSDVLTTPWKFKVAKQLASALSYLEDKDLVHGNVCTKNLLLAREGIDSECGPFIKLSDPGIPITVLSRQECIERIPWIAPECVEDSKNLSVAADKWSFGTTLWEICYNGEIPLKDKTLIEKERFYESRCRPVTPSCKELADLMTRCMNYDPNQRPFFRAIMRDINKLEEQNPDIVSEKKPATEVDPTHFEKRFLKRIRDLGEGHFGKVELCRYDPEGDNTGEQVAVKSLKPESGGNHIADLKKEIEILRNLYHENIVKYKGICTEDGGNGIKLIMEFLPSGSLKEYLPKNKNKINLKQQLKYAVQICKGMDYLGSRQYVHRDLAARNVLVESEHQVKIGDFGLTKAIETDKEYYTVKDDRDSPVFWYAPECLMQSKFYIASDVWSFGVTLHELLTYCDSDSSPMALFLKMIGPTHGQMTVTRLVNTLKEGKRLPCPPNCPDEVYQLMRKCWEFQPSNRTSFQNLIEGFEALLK

[17] = biological target: Dual specificity mitogen-activated protein kinase kinase 7 (Homo sapiens) (UniProt O14733); assay: Inhibition of recombinant human MKK7 (2 to end residues) at 1 uM using unactive JNK1a1 as substrate measured after 40 mins in presence of [gamma33P]ATP by scintillation counting method relative to control
[18] = biological target: Serine-protein kinase ATM (Homo sapiens) (UniProt Q13315); assay: Inhibition of recombinant full-length human ATM at 1 uM using GST-cMyc-p53 as substrate measured after 40 mins by ELISA relative to control

CN(C)C(=O)c1cc2cnc(Nc3ccc(NC(=O)CCCCCCCN=C=S)cc3)nc2n1C1CCCC1
inhibition [1]: -10%
inhibition [2]: 5%
inhibition [3]: -4%
Activity (A549 [4]): 6.11%
inhibition [5]: 20%
inhibition [6]: 21%
inhibition [7]: 8%
inhibition [8]: -5%
inhibition [9]: 82%
inhibition [10]: Active
inhibition [11]: 16%
inhibition [12]: 12%
inhibition in vivo at 20 mg/kg (NCI-H1299): 62%
IC50 (MDA-MB-231): 3.04 µM
Activity (A549 [13]): Active
inhibition (Homo sapiens): 0%
inhibition [14]: 22%
inhibition [15]: 11%
inhibition [16]: 77%
inhibition [17]: 35%
inhibition [18]: 6%
